{"source": "ChEMBL document CHEMBL4414574", "about": "“Structure-Based Discovery and Development of a Series of Potent and Selective Bromodomain and Extra-Terminal Protein Inhibitors” (J Med Chem, 2019)", "key": {"[1]": {"molecular_target": "Bromodomain-containing protein 2 (Homo sapiens) (UniProt P25440)", "sequence (P25440 whole entry, looked up, the tested form may be a part, canonical isoform)": "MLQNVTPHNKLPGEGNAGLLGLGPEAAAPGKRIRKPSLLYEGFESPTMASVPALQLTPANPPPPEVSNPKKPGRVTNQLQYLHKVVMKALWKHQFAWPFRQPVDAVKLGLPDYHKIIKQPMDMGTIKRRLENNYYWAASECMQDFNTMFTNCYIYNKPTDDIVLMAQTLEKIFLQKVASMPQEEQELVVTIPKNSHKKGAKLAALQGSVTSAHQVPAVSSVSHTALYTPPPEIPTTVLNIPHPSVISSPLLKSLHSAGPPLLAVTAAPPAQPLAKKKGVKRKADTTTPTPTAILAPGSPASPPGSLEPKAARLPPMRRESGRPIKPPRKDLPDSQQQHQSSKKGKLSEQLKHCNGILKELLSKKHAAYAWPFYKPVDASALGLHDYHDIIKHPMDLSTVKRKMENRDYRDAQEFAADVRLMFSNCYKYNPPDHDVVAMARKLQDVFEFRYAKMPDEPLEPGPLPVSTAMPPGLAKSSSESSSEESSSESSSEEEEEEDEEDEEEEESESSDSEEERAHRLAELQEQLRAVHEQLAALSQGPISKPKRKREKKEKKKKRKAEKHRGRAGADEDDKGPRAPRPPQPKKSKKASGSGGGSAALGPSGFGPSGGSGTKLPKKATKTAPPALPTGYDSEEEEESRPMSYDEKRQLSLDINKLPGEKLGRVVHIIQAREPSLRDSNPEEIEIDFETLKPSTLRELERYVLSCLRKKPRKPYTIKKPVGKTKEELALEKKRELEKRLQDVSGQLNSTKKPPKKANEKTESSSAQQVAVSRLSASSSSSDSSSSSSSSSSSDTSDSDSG", "experiment": "Binding affinity to human partial length BRD2 bromodomain 2 isoform 1 (E348 to D455 residues) expressed in Escherichia coli BL21 cells assessed as residual binding level at 1 uM measured after 1 hr by quantitative PCR based BROMOscan assay relative to control", "procedure,_shortened": "(§1)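 A BROMOScan competition-binding panel of 32 bromodomains was run at a single 1 μM compound concentration. Results are primary-screen 'Percent Control', where lower values indicate stronger binding.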"}, "[2]": {"experiment": "Tmax in ICR mouse plasma at 50 mg/kg, po administered via gavage measured after 0.25 to 24 hrs by UPLC/MS analysis", "assay_type": "ADME, organism-based", "procedure,_shortened": "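Male ICR mice dosed orally at 50 mg/kg in 1% DMSO/0.5% HPMC; drug measured in plasma and brain.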"}, "[3]": {"experiment": "AUC (0 to t) in dog plasma at 1 mg/kg, iv", "assay_type": "ADME, organism-based, Canis lupus familiaris", "procedure,_shortened": "(§2)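 Compound was given orally or intravenously in 1% DMSO/0.5% HPMC vehicle. Concentrations in plasma, or in brain where stated, gave Tmax, Cmax, T1/2, AUC0-t and AUC0-inf.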"}, "[4]": {"molecular_target": "CREB-binding protein (Homo sapiens) (UniProt Q92793)", "sequence (Q92793 2-2442 limits assumed)": "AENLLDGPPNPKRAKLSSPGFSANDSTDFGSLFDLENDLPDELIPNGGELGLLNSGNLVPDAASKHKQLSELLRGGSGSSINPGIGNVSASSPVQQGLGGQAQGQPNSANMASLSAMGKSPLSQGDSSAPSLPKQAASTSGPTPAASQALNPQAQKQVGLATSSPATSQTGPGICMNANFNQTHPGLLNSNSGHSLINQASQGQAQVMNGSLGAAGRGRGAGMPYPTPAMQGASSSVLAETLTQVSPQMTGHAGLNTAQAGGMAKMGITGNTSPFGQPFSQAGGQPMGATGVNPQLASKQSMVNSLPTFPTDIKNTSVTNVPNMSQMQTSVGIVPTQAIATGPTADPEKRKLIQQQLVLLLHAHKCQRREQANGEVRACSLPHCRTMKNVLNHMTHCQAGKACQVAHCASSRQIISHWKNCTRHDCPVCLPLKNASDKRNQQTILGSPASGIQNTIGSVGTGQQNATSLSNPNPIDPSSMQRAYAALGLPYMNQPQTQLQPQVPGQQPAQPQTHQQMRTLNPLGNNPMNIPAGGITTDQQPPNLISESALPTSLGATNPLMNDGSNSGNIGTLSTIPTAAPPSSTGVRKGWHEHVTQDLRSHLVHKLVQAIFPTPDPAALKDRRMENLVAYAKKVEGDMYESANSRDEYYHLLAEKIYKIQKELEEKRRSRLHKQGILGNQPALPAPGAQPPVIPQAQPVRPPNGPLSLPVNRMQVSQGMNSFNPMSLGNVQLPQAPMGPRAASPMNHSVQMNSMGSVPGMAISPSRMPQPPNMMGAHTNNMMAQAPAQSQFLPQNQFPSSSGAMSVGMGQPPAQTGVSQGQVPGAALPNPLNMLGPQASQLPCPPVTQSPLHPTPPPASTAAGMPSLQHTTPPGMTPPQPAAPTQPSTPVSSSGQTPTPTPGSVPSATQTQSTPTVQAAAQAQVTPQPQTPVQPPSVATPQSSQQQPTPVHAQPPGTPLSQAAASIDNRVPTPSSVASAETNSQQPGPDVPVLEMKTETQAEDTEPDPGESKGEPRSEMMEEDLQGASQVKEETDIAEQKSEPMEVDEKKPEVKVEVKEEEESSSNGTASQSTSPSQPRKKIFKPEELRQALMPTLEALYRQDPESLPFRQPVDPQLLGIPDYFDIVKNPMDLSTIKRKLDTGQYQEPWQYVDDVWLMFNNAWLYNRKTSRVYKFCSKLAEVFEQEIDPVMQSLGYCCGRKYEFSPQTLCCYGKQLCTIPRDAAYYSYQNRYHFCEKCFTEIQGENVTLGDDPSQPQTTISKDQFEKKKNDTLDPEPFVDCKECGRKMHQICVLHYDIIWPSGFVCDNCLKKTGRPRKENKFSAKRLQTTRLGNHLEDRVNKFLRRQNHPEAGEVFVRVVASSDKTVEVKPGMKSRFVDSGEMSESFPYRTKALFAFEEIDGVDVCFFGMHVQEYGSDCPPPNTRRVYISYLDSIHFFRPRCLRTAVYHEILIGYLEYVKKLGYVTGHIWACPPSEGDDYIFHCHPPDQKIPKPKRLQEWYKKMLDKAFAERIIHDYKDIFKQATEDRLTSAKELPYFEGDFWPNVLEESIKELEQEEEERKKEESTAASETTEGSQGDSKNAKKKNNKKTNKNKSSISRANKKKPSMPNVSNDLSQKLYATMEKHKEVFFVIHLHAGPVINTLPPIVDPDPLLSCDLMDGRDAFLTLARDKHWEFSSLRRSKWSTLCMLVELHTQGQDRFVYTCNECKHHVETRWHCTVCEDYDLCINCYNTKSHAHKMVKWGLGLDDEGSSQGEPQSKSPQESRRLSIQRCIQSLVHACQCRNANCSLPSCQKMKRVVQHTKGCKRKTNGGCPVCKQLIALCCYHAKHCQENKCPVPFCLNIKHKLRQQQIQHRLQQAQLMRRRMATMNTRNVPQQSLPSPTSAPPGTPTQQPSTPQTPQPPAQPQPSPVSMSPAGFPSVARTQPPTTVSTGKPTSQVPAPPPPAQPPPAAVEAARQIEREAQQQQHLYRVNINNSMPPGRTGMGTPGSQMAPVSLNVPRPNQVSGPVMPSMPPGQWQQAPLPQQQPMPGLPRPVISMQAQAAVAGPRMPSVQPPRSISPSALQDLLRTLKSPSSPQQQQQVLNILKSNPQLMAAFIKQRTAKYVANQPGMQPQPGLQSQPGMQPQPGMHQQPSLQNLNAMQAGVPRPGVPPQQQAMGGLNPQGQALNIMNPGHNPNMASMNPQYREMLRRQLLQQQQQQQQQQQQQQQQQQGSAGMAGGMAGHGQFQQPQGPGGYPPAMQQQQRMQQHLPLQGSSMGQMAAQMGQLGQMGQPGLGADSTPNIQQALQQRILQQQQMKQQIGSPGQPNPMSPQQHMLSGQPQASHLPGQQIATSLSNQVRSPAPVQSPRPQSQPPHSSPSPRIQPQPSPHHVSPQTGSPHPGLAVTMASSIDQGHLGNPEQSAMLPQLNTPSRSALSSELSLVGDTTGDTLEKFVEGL", "experiment": "Binding affinity to human partial length CREBBP (R1081 to G1197 residues) expressed in Escherichia coli BL21 cells assessed as residual binding level at 1 uM measured after 1 hr by quantitative PCR based BROMOscan assay relative to control", "procedure,_shortened": "as §1"}, "[5]": {"experiment": "Bioavailability in dog at 1 mg/kg, iv", "assay_type": "ADME, organism-based, Canis lupus familiaris", "settings": "in vivo"}, "[6]": {"molecular_target": "Bromodomain and PHD finger-containing protein 3 (Homo sapiens) (UniProt Q9ULD4)", "sequence (Q9ULD4 whole entry, the tested form may be a part)": "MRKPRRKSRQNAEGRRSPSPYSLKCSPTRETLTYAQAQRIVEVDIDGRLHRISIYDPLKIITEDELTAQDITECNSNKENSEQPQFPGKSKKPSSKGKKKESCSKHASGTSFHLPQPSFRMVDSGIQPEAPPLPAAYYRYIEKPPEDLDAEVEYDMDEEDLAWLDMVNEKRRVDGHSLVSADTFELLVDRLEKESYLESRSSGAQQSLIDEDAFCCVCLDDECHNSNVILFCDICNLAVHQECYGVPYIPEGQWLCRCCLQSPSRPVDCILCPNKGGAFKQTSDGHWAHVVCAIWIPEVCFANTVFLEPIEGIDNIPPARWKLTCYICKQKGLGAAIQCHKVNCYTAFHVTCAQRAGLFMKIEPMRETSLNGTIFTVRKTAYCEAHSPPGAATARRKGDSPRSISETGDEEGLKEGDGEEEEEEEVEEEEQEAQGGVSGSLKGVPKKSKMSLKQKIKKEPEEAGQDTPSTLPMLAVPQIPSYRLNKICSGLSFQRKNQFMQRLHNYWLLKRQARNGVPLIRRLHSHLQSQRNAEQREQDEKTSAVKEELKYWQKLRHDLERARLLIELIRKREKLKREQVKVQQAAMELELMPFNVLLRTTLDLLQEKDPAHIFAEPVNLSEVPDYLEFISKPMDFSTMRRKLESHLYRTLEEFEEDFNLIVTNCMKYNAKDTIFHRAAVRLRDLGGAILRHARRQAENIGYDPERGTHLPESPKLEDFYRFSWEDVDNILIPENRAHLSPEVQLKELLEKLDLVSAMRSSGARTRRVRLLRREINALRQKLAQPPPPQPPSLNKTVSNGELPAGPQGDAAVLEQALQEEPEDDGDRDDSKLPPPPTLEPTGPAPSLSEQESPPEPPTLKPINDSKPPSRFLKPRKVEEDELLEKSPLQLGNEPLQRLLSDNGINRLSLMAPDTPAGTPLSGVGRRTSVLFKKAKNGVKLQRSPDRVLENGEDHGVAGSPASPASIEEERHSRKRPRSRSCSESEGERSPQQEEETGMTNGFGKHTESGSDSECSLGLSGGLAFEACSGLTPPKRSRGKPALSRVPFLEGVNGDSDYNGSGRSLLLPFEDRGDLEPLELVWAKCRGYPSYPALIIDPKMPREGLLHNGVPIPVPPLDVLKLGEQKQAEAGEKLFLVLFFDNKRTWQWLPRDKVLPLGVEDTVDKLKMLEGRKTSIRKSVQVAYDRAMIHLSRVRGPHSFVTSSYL", "experiment": "Binding affinity to human partial length BRPF3 (E588 to G701 residues) expressed in Escherichia coli BL21 cells assessed as residual binding level at 1 uM measured after 1 hr by quantitative PCR based BROMOscan assay relative to control", "procedure,_shortened": "as §1"}, "MV4-11": {"test_system": "MV4-11", "experiment": "Induction of apoptosis in human MV4-11 cells assessed as reduction in XIAP level after 24 hrs by Western blot analysis", "assay_type": "functional, cell-based"}, "[7]": {"experiment": "AUC (0 to t) in rat plasma at 3 mg/kg, iv", "assay_type": "ADME, organism-based", "procedure,_shortened": "as §2"}, "[8]": {"experiment": "Clearance in dog liver microsomes", "assay_type": "ADME, Canis lupus familiaris, Microsome", "settings": "read-out: CLH"}, "AGS": {"test_system": "AGS", "experiment": "Antiproliferative activity against human AGS cells after 72 hrs by CCK8 or SRB assay", "assay_type": "functional, cell-based"}, "[9]": {"experiment": "Tmax in rat plasma at 50 mg/kg, po", "assay_type": "ADME, organism-based", "procedure,_shortened": "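Rats dosed orally at 50 mg/kg in 1% DMSO/0.5% HPMC; drug measured in plasma and brain.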"}, "[10]": {"molecular_target": "Bromodomain testis-specific protein (Homo sapiens) (UniProt Q58F21)", "experiment": "Binding affinity to human partial length BRDT bromodomain 1 (N21 to E137 residues) expressed in Escherichia coli BL21 cells assessed as residual binding level at 1 uM measured after 1 hr by quantitative PCR based BROMOscan assay relative to control", "procedure,_shortened": "as §1"}, "[11]": {"molecular_target": "Histone acetyltransferase KAT2B (Homo sapiens) (UniProt Q92831)", "experiment": "Binding affinity to human partial length PCAF (G715 to D831 residues) expressed in mammalian expression system assessed as residual binding level at 1 uM measured after 1 hr by quantitative PCR based BROMOscan assay relative to control", "procedure,_shortened": "(§3)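 Bromodomain panel screen (32 bromodomains) run at 1 μM single concentration; primary binding reported as 'Percent Control', lower values meaning stronger interaction.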"}, "[12]": {"molecular_target": "Bromodomain-containing protein 2 (Homo sapiens) (UniProt P25440)", "experiment": "Inhibition of BRD2 bromodomain 1 (unknown origin)"}, "[13]": {"experiment": "AUC (0 to t) in rat plasma at 50 mg/kg, po", "assay_type": "ADME, organism-based", "procedure,_shortened": "as §2"}, "KG-1": {"test_system": "KG-1", "experiment": "Antiproliferative activity against human KG1 cells after 72 hrs by CCK8 or SRB assay", "assay_type": "functional, cell-based"}, "[14]": {"experiment": "Half life in rat plasma at 3 mg/kg, iv", "assay_type": "ADME, organism-based"}, "[15]": {"experiment": "AUC (0 to t) in ICR mouse plasma at 100 mg/kg, po administered via gavage measured after 0.25 to 24 hrs by UPLC/MS analysis", "assay_type": "ADME, organism-based", "set-up": "time upper 24 hr, dose 100 mg/kg, time lower 0.25 hr, route oral", "procedure,_shortened": "(§4)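 Male ICR mice were dosed orally in 1% DMSO/0.5% HPMC vehicle. Plasma (and brain, where stated) concentrations gave Tmax, Cmax, T1/2, AUC0-t and AUC0-inf.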"}, "[16]": {"molecular_target": "Transcription initiation factor TFIID subunit 1 (Homo sapiens) (UniProt P21675)", "experiment": "Binding affinity to human partial length TAF1 bromodomain 2 (D1521 to D1656 residues) expressed in Escherichia coli BL21 cells assessed as residual binding level at 1 uM measured after 1 hr by quantitative PCR based BROMOscan assay relative to control", "procedure,_shortened": "as §3"}, "[17]": {"experiment": "AUC (0 to infinity) in dog plasma at 3 mg/kg, po", "assay_type": "ADME, organism-based, Canis lupus familiaris", "set-up": "dose 3 mg/kg, route oral, time infinity", "procedure,_shortened": "as §2"}, "[18]": {"molecular_target": "Protein polybromo-1 (Homo sapiens) (UniProt Q86U86)", "experiment": "Binding affinity to human partial length PB1 bromodomain 5 (S645 to D766 residues) expressed in Escherichia coli BL21 cells assessed as residual binding level at 1 uM measured after 1 hr by quantitative PCR based BROMOscan assay relative to control", "procedure,_shortened": "as §3"}, "[19]": {"molecular_target": "Bromodomain-containing protein 2 (Homo sapiens) (UniProt P25440)", "experiment": "Inhibition of BRD2 bromodomain 2 (unknown origin)", "procedure,_shortened": "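Bromodomain binding panel (32 bromodomains) screened at 1 μM; primary binding read-out reported as percent of control, lower values meaning stronger binding.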"}, "[20]": {"experiment": "Half life in mouse liver microsomes at 1 uM preincubated for 5 mins followed by NADPH addition and measured after 5 to 30 mins by LC/MS/MS analysis", "assay_type": "ADME, Microsome", "settings": "microsomes, 1 µM"}, "[21]": {"experiment": "Half life in dog liver microsomes", "assay_type": "ADME, Canis lupus familiaris, Microsome"}, "[22]": {"molecular_target": "ATPase family AAA domain-containing protein 2 (Homo sapiens) (UniProt Q6PL18)", "experiment": "Binding affinity to human partial length ATAD2A (Q981 to R1108 residues) expressed in Escherichia coli BL21 cells assessed as residual binding level at 1 uM measured after 1 hr by quantitative PCR based BROMOscan assay relative to control", "procedure,_shortened": "as §1"}, "[23]": {"experiment": "Half life in rat brain at 50 mg/kg, po", "assay_type": "ADME, organism-based"}, "[24]": {"molecular_target": "E3 ubiquitin-protein ligase TRIM33 (Homo sapiens) (UniProt Q9UPN9)", "experiment": "Binding affinity to human partial length TRIM33 (D882 to A1087 residues) expressed in Escherichia coli BL21 cells assessed as residual binding level at 1 uM measured after 1 hr by quantitative PCR based BROMOscan assay relative to control", "procedure,_shortened": "as §3"}, "[25]": {"experiment": "AUC (0 to t) in ICR mouse plasma at 50 mg/kg, po administered via gavage measured after 0.25 to 24 hrs by UPLC/MS analysis", "assay_type": "ADME, organism-based", "set-up": "time lower 0.25 hr, dose 50 mg/kg, time upper 24 hr, route oral", "procedure,_shortened": "as §4"}, "[26]": {"experiment": "Half life in ICR mouse brain at 50 mg/kg, po administered via gavage measured after 0.25 to 24 hrs by UPLC/MS analysis", "assay_type": "ADME, organism-based", "procedure,_shortened": "(§5)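 Male ICR mice dosed orally in 1% DMSO/0.5% HPMC vehicle; plasma or brain drug levels used to derive Tmax, Cmax, AUC0-t, AUC0-inf and T1/2.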"}, "[27]": {"molecular_target": "Serine/threonine-protein kinase PLK1 (Homo sapiens) (UniProt P53350)", "sequence (P53350 whole entry)": "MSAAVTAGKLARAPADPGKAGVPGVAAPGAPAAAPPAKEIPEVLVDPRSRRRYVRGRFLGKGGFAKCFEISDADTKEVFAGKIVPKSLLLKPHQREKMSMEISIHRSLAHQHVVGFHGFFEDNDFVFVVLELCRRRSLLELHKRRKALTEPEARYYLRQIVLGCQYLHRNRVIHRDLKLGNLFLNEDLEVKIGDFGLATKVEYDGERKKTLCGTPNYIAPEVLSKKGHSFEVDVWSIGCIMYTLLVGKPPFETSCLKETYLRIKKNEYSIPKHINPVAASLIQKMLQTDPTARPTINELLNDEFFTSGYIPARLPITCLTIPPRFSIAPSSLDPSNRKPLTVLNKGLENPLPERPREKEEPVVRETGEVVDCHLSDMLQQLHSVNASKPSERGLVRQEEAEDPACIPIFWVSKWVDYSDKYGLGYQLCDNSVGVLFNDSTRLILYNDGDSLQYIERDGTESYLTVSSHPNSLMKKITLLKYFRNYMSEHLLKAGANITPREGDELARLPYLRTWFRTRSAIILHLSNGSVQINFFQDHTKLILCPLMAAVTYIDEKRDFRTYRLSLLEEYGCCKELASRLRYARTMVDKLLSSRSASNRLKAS", "experiment": "Inhibition of full-length recombinant human His-tagged PLK1 expressed in baculovirus expression system at 10 uM using Ser/Thr 16 Peptide as substrate after 60 mins by Z-LYTE assay relative to control"}, "[28]": {"experiment": "Half life in ICR mouse plasma at 50 mg/kg, po administered via gavage measured after 0.25 to 24 hrs by UPLC/MS analysis", "assay_type": "ADME, organism-based", "procedure,_shortened": "as §5"}}, "note": "Calls of active or inactive are those of the source. The calls are words filed in the database; no cut-off is given here.", "data": [{"smiles": "Cc1ccc(-n2nc(C(=O)N3C[C@@H](C)N[C@@H](C)C3)nc2-c2ccc3c(c2)N(C2CCCC2)[C@H](C)C(=O)N3C)cc1", "values": [{"measurement": "Activity", "setting": "[1]", "value": "< 5", "unit": "%"}, {"measurement": "Tmax", "setting": "[2]", "value": 1, "unit": "h"}, {"measurement": "AUC(0-t)", "setting": "[3]", "value": 726, "unit": "ng·h/mL"}, {"measurement": "Activity", "setting": "[4]", "value": "50 to 70", "unit": "%"}, {"measurement": "bioavailability", "setting": "[5]", "value": 34.3, "unit": "%"}, {"measurement": "Activity", "setting": "[6]", "value": "70 to 100", "unit": "%"}, {"measurement": "Activity", "setting": "MV4-11", "value": "Dose-dependent effect"}, {"measurement": "AUC(0-t)", "setting": "[7]", "value": 2010, "unit": "ng·h/mL"}, {"measurement": "microsomal CLint", "setting": "[8]", "value": 77, "unit": "µL/min/mg"}, {"measurement": "Activity", "setting": "AGS", "value": "Active"}, {"measurement": "Tmax", "setting": "[9]", "value": 0.4, "unit": "h"}, {"measurement": "Activity", "setting": "[10]", "value": "< 5", "unit": "%"}, {"measurement": "Activity", "setting": "[11]", "value": "70 to 100", "unit": "%"}, {"measurement": "inhibition activity call (active/inactive)", "setting": "[12]", "value": "Active"}, {"measurement": "AUC(0-t)", "setting": "[13]", "value": 3820, "unit": "ng·h/mL"}, {"measurement": "Activity", "setting": "KG-1", "value": "Active"}, {"measurement": "half-life", "setting": "[14]", "value": 1.8, "unit": "h"}, {"measurement": "AUC(0-t)", "setting": "[15]", "value": 80600, "unit": "ng·h/mL"}, {"measurement": "Activity", "setting": "[16]", "value": "5 to 20", "unit": "%"}, {"measurement": "AUC(0-inf)", "setting": "[17]", "value": 798, "unit": "ng·h/mL"}, {"measurement": "Activity", "setting": "[18]", "value": "70 to 100", "unit": "%"}, {"measurement": "inhibition", "setting": "[19]", "value": "Active"}, {"measurement": "t1/2", "setting": "[20]", "value": 3.22, "unit": "h"}, {"measurement": "half-life", "setting": "[21]", "value": 0.3, "unit": "h"}, {"measurement": "Activity", "setting": "[22]", "value": "70 to 100", "unit": "%"}, {"measurement": "half-life", "setting": "[23]", "value": 9.3, "unit": "h"}, {"measurement": "Activity", "setting": "[24]", "value": "70 to 100", "unit": "%"}, {"measurement": "AUC(0-t)", "setting": "[25]", "value": 16700, "unit": "ng·h/mL"}, {"measurement": "half-life", "setting": "[26]", "value": 3, "unit": "h"}, {"measurement": "inhibition", "setting": "[27]", "value": "< 10", "unit": "%"}, {"measurement": "half-life", "setting": "[28]", "value": 2.8, "unit": "h"}]}]}
